# Screens: PubChem BioAssay, several laboratories
# The list is not random: actives were taken first. Their share in the collection is about 29%.
# CYP2C19 inhib = blockers of cytochrome P450 2C19 activity – biochemical, luminescence, ADME assay, primary screen | P33261 | CYP2C19 Supersomes, luciferin-H EGE luminescence, 30 min | inhibition, % at 5 µM | 96,000 tested, 21% active | AID 778, 2007;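 active = CYP2C19 inhibition above a set limit at 5 µM in the primary screen, cut at about 50% in these data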;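 note: plate controls were negative control wells for no effect and 2.5 mM tranylcypromine positive control for full effect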
# CYP2C9 activ = human CYP2C9 activators, primary screen, biochemical, luminescence. Cytochrome P450 2C9 (Homo sapiens), P11712. recombinant CYP2C9, luciferin-H conversion; stronger effect = higher value; factor 1 = untreated enzyme, 0 = blocked. activation factor at 5 µM. 96,000 tested, 1.4% active. AID 1024, 2008;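 active = activation factor of 2 or more for CYP2C9 at a 5 µM dose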;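 note: 0 = sulfaphenazole-blocked wells and 1 = vehicle-only wells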
# Target sequence (P11712 whole entry, looked up): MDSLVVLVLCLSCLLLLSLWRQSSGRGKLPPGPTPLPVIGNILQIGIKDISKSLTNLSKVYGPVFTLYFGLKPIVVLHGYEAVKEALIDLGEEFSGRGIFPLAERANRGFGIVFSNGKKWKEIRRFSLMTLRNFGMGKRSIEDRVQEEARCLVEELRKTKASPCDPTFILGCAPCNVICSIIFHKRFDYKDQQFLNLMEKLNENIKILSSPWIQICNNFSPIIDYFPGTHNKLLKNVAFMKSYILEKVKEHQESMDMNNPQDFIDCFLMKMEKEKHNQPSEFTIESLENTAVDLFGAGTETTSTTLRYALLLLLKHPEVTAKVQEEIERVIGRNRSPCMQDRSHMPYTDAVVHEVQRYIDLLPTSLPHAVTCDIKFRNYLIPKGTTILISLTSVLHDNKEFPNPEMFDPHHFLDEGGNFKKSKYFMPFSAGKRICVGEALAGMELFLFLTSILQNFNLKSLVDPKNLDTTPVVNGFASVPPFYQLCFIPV
# CYP2C19 activ = human CYP2C19 activators, primary screen, biochemical, luminescence. AID 1025, 2008. 96,000 tested, under 10 active. Cytochrome P450 2C19 (Homo sapiens), P33261. activation factor at 5 µM. recombinant CYP2C19, luciferin-H EGE luminescence; stronger effect = higher value; 0 = fully inhibited enzyme, 1 = untreated enzyme;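 active = activation factor of at least 2 at 5 µM in the primary screen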;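 note: 0 = wells with 2.5 mM tranylcypromine and 1 = vehicle-only wells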
# CYP2C9 inhib = blockers of cytochrome P450 2C9 activity – biochemical, luminescence, ADME assay, primary screen | CYP2C9 Supersomes, luciferin-H conversion | 96,000 tested, 20% active | P11712 | inhibition, % at 5 µM;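 active = blocking of liver enzyme CYP2C9 beyond about 50% at 5 µM, limit read from the data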
# Ecoli tolC = growth inhibitors of E. coli tolC mutant, primary screen, strain BW25113 ΔtolC::kan, 384-well | OD615 | growth inhibition, % at 10 µM (by protocol) | 65,000 tested, 2.2% active;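 active = growth inhibition at or above a cutoff equal to the mean over every tested compound plus 3 SD, cut at about 60% in these data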;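 note: growth measured after 20 h incubation at 37 °C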
#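 Test system – E. coli BW25113 ΔtolC::kan, tolC deletion mutant strain · Detection – OD at 615 nm · Buffer or medium – LB with kanamycin 50 µg/mL · Times – 20 h compound exposure of bacteria at 37 °C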
# E coli WT exp = growth inhibitors of wild-type E. coli, primary screen, strain BW25113, expanded library, OD600. OD600 absorbance. growth inhibition, % at 100 µM. 98,000 tested, 0.15% active. AID 710, 2007;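 active = growth inhibition above about 50% at one test dose, limit read from the data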;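 note: growth measured after 20 h incubation at 37 °C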
# * hit, by the source's call; / = no result given.
SMILES,CYP2C19 inhib,CYP2C9 activ,CYP2C19 activ,CYP2C9 inhib,Ecoli tolC,E coli WT exp
COCc1cc(C)nc(SCC(=O)Nc2ccc3c(c2)OCO3)c1C#N,76*,0.8,0.2,22,16,-1
Cc1cc(NC(=O)COC(=O)COc2ccc3c(c2)CCC3)no1,6,1,0.9,-5,0,2
CN(C)c1ccc(CN(C(=O)C2COc3ccccc3O2)C2CCS(=O)(=O)C2)cc1 (stereo not given),94*,0.3,0.1,65*,16,3
CCc1ccc(-n2c(SCc3c(C)noc3C)nnc2-c2ccncc2)cc1,73*,0.4,0.3,58*,/,4
CC(C)c1cc(NCCCN2CCOCC2)n2c(nc3ccccc32)c1C#N,/,/,/,/,17,-11
COc1ccc(NC(=O)C2CCCN(S(=O)(=O)c3cccc4cccnc34)C2)c(OC)c1 (stereo not given),41,1,0.6,-5,34,1
COC(=O)c1cc(NS(=O)(=O)c2ccc(OC)c(OC)c2)ccc1Cl,100*,0.2,0,80*,10,14
CCOC(=O)c1ccc(OCc2c(C)noc2C)cc1,75*,0.2,0.3,79*,/,-4
CCCCNC(=O)COC(=O)c1cc2c(C)nn(-c3ccccc3)c2s1,51*,0.2,0.5,78*,5,-3
O=C(Nc1nc(-c2cccs2)c(-c2ccccc2)s1)c1ccco1,66*,0,0.3,96*,16,-16
CCCCc1nnc(SCCSc2nnc(CCCC)n2N)n1N,-4,0.9,1,12,-1,7
CCOC(=O)c1sc(NC(=O)CCN2C(=O)c3cccc([N+](=O)[O-])c3C2=O)c(C(=O)OCC)c1C,49,0.4,0.5,57*,/,-7
CCc1ccccc1NC(=O)c1cc(C2CC2)on1,35,2.4*,0.7,-141,-2,1
CCOC(=O)C1CCN(C(=O)c2sc3nc(-c4ccc(F)cc4)cn3c2C)CC1,20,0.7,0.8,34,14,-6
CCC(=O)N1CCc2cc(S(=O)(=O)CCC(=O)NCCC3=CCCCC3)ccc21,13,0.5,0.9,53*,-6,10
COc1ccc2nc(SCC(=O)Nc3cc(C)on3)[nH]c2c1,43,0.6,0.6,39,/,5
O=C(Cc1cccs1)Nc1nc2ccccc2s1,56*,0.5,0.4,50,-7,0
O=C(NCCNC(=O)C(c1ccccc1)c1ccccc1)c1ccco1,66*,0.5,0.3,51*,-15,1
Cc1cc(C)c(C(=O)COc2cccnc2[N+](=O)[O-])cc1C,63*,0.8,0.4,17,/,8
CNC(=O)c1cc2c(=O)n3cccc(C)c3nc2n(C(C)C)c1=N,-9,1.1,1.1,-11,-9,-2
CC1CCCCN1C(=O)Cn1c(=O)oc2ccccc21 (stereo not given),/,/,/,/,-12,2
CCOC(=O)C1CCCN(C(=O)Cn2nc(CC)n3c(cc4sccc43)c2=O)C1 (stereo not given),84*,0.6,0.2,45,4,5
CC#CCN(CC#CC)S(=O)(=O)c1ccc(-n2cnnn2)c(OC)c1,84*,0.9,0.2,13,-9,0
CC(=O)N1CCc2cc(S(=O)(=O)NC(C(=O)NCc3ccccc3)C(C)C)ccc21 (stereo not given),-11,0.8,1.1,23,-30,-10
CC(=O)OC(C)(C)C#CCN1CCCC1,-10,1.1,1.1,-11,/,5
SMILES,CYP2C19 inhib,CYP2C9 activ,CYP2C19 activ,CYP2C9 inhib,Ecoli tolC,E coli WT exp
CC(C)CNC(=O)c1ccccc1NC(=O)CN(c1ccc2c(c1)OCCO2)S(C)(=O)=O,35,0.1,0.7,93*,5,0
COc1cc(NC(=O)c2ccc(COCC(F)(F)F)cc2)cc(OC)c1OC,15,1,0.9,2,/,3
Cc1ccc(CNC(=O)c2ccc([N+](=O)[O-])o2)cc1,15,0.9,0.8,6,/,35
C=CCSc1nc(-c2ccc3c(c2)OCO3)cc(C(F)(F)F)c1C#N,26,0.6,0.7,39,/,-8
CS(=O)(=O)N1CCCC(C(=O)NCc2ccc(F)cc2Cl)C1 (stereo not given),8,1.1,0.9,-13,-14,-1
Cc1nn(C)c(C)c1Sc1ccc(Br)cc1,64*,0.8,0.4,25,15,6
Cc1cccc(-n2c(C)nc3c(cnn3-c3ccc(F)cc3)c2=O)c1,4,0.9,1,14,9,7
O=C(Nc1cccc(Cn2cccn2)c1)c1cc2c(s1)CCCC2,54*,1.9,0.5,-95,51,-1
CC1CCC(Nc2nnnn2-c2ccccc2)CC1 (stereo not given),-7,1.1,1.1,-11,/,-5
N#CCC(=O)NCCCOC(=O)Nc1ccc(Cl)c(Cl)c1,-6,1,1.1,2,43,15
O=C(NCc1ccc2c(c1)OCO2)C1CC(=O)N(C2CCCCCC2)C1 (stereo not given),9,0.9,0.9,10,-3,-12
COc1ccc(S(=O)(=O)N2CCC(O)(c3ccc(Cl)cc3)CC2)cc1,68*,2.3*,0.3,-134,20,10
COC(=O)c1ccc(N2C(=O)CC(N(C)CCc3ccc(OC)c(OC)c3)C2=O)cc1 (stereo not given),62*,0.5,0.4,54*,-12,-3
COc1ccc(NC(=O)CN(C)S(=O)(=O)c2ccc(Cl)cc2)cc1Cl,6,0.9,0.9,6,/,-1
CCN(C(=O)CSc1nc2cc(C(=O)OC)ccc2c(=O)n1Cc1ccco1)c1cccc(C)c1,64*,0.1,0.4,92*,20,-11
O=C(OCc1ccc(F)cc1)c1ccc2c(c1)-c1ccccc1C2=O,2,0.9,1,15,/,-13
CC1CCc2cc(F)ccc2N1C(=O)c1ccc2c(c1)OCO2 (stereo not given),62*,0.7,0.4,26,28,8
COc1ccccc1N(CN1CCCC1=O)C(=O)c1ccccc1F,2,0.9,1,6,-12,3
N=c1c2c(n(Cc3ccc(Cl)c(Cl)c3)c3c1CCC3)CCCC2,10,0.9,0.9,6,100*,24
Cc1cc(C)c(NC(=O)CN2CCN3CCCC3C2)c(C)c1 (stereo not given),0,1.1,1,-10,-22,3
CCCCN(C)C(=O)c1c[nH]c2ccc(S(=O)(=O)N3CCOCC3)cc2c1=O,/,/,/,/,-17,-9
COC(=O)C(C)n1cnc2c(nnn2-c2ccc(OC)cc2)c1=O (stereo not given),1,0.9,1,11,-8,-1
Cc1cc(NC(=O)C(C)(C)C)no1,-3,1,1,-3,-9,6
Cc1cc(C(=O)OCC(=O)Nc2ncc(C(F)(F)F)cc2Cl)c(C)o1,4,0.9,1,10,6,-6
Cc1cc(C(=O)OCC(=O)c2ccc(Br)s2)no1,17,0.3,0.8,66*,-15,-5
